# pIC50: −log10 of the molar value.
# What was measured:
# [1] = target: GABA-A receptor; anion channel; assay: Inhibition of [35S]TBPS binding to Gamma-aminobutyric acid A receptor of rat brain membranes; format: cell membranes, Membrane
# [2] = system: Mus musculus; assay: In vivo anaesthetic activity after intravenous administration in MF-1 mice was determined by loss of righting reflex using probit analysis; format: functional
# [3] = organism: Rattus norvegicus; assay: Maximum BSR reached in male Wistar rats; format: functional
# [4] = organism: Rattus norvegicus; assay: Time required to gain the righting reflex in male Wistar rats; format: functional, organism-based
# [5] = organism: Rattus norvegicus; assay: Time taken to reach the maximum BSR in male Wistar rats; format: functional
# [6] = organism: Rattus norvegicus; assay: Time taken for 50% decrease in the BSR in male Wistar rats; format: functional
# [7] = organism: Rattus norvegicus; assay: Time to the first 0.25 s burst suppression epoch(onset of anaesthesa) in male Wistar rats; format: functional
# [8] = system: Mus musculus; assay: In vivo anaesthetic activity after intravenous administration in MF-1 mice was determined by loss of righting reflex using probit analysis; Convulsant; format: functional, organism-based
# [9] = organism: Rattus norvegicus; assay: Burst suppression ratio (BSR) profile in male Wistar rats; format: functional
# Summary of the method: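 Male Wistar rats (218–420 g), with extradural electrodes implanted and at least 7 days recovery, lightly hand-restrained. IV injection over 10 s into a tail vein by computer-controlled infusion pump. […] BSR extracted from EEG. Read-outs: onset (first 0.25 s burst-suppression epoch), time to max BSR, time to 50% BSR decrease, time to regain righting reflex. Mean and SEM.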
# [10] = system: GABA-A receptor; anion channel; assay: Inhibition of [35S]TBPS binding to Gamma-aminobutyric acid A (GABA-A) receptor of rat whole brain membranes (inactive); format: cell membranes
# Summary of the method: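 Rat whole-brain membranes. Inhibition of [35S]TBPS radioligand binding at the GABA-A receptor. […] Means of three experiments.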
SMILES,pIC50 [1],HD50 [2],other results
CC(=O)Nc1c(C(C)C)cc(CN2CCOCC2)cc1C(C)C,< 5.00,>282 µM/kg,
CC(C)c1cc(CN2CCOCC2)cc(C(C)C)c1N(C)C,< 4.52,83 µM/kg,
CC(C)c1cc(CN2CCOCC2)cc(C(C)C)c1N,< 4.00,36.5 µM/kg,
CNc1c(C(C)C)cc(CN2CCOCC2)cc1C(C)C,< 4.00,51 µM/kg,
CC(C)c1cccc(C(C)C)c1O [PROPOFOL],,68 µM/kg,Max BSR [3]: 55%; Recovery time [4]: 5.2 min; Time to max. BSR [5]: 30 s; Offset time [6]: 1.4 min; Onset time [7]: 13.2 s
CC(C)c1cc(CN2CCSCC2)cc(C(C)C)c1N,< 4.00,22.9 µM/kg,
CC(C)c1cc(CN2CCOCC2)cc(C(C)C)c1,< 4.52,,HD50 [8]: Convulsant
CC(C)c1cc(C(=O)CN2CCSCC2)cc(C(C)C)c1O,< 5.00,68.5 µM/kg,
CC(C)c1cc(CCN2CCOCC2)cc(C(C)C)c1O,< 4.00,35.8 µM/kg,
CC(C)c1cc(CN2CCOCC2)cc(C(C)C)c1O,< 4.00,32 µM/kg,BSR [9]: 51 µM/kg; Max BSR [3]: 54.9%; Recovery time [4]: 3.8 min; Time to max. BSR [5]: 40 s; Offset time [6]: 1.7 min; Onset time [7]: 16.2 s
CC(C)c1cc(CN2CCSCC2)cc(C(C)C)c1O,4.56,25.5 µM/kg,
CC(C)c1cc(CN(C)Cc2ccccc2)cc(C(C)C)c1O,< 5.00,25.1 µM/kg,
CCOC(=O)C1CCN(Cc2cc(C(C)C)c(O)c(C(C)C)c2)CC1,4.51,19 µM/kg,
CCOC(=O)C1CCN(Cc2cc(C(C)C)c(N)c(C(C)C)c2)CC1,,14.4 µM/kg,IC50 [10]: Not Active
CC(=O)N1CCN(Cc2cc(C(C)C)c(O)c(C(C)C)c2)CC1,< 4.00,38.8 µM/kg,
